Reference: ChEMBL document CHEMBL4834447, “A gemcitabine-based conjugate with enhanced antitumor efficacy by suppressing HIF-1α expression under hypoxia” (Bioorg Med Chem, 2021)
Calls of active or inactive are those of the source. The calls are words filed in the database; no cut-off is given here.

What was measured:
A2780 [1] = experiment: Cytotoxicity against human A2780 cells assessed as reduction in cell viability incubated for 72 hrs by MTT assay; format: functional, cell-based; conditions: A2780, 72 h
Procedure, shortened: (§1)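 In the MTT assay, logarithmic-phase cells were seeded at about 5 × 10⁴ cells/mL and preincubated 12 h. Cells were then exposed for 72 h at 37 °C under normoxia (20% O₂, 5% CO₂) to seven final concentrations, 1.25–80 μmol/L, diluted from DMSO stock. MTT (5 mg/mL) was added for 4 h, formazan was dissolved in DMSO, and absorbance was read at 570/630 nm. IC50 was calculated by the Bliss method; values are mean ± SD of three independent runs in duplicate.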

A2780 [2] = experiment: Induction of apoptosis in human A2780 cells assessed as necrotic cells at 0.5 uM incubated for 72 hrs in hypoxic condition by annexin-V-FITC and PI staining based flow cytometry analysis (reference value: 3.04 %); format: functional
A2780 [3] = experiment: Induction of apoptosis in human A2780 cells assessed as viable cells at 0.5 uM incubated for 72 hrs in hypoxic condition by annexin-V-FITC and PI staining based flow cytometry analysis (reference value: 81.05 %); format: functional; conditions: read-out: Activity
A2780 [4] = experiment: Induction of apoptosis in human A2780 cells assessed as necrotic cells at 0.5 uM incubated for 72 hrs by annexin-V-FITC and PI staining based flow cytometry analysis (reference value: 0.98 %); format: functional
A2780 [5] = experiment: Induction of cell cycle arrest in human A2780 cells assessed as G1 phase at 0.5 uM incubated for 24 hrs by PI staining based flow cytometry analysis (reference value: 75.23 %)
A2780 [6] = experiment: Antitumor activity against human A2780 cells xenografted in BALB/c mouse assessed as reduction in tumor volume at 125 mg/kg, iv administered for 28 days and measured on day 28 relative to control; format: functional; set-up: scale not given: the % may be the effect or the level left; conditions: time 28 day
Procedure, shortened: (§2)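 Female BALB/c nude mice, 5 weeks old, were implanted subcutaneously in the right armpit with 10⁷ A2780 cells in 0.1 mL PBS. At 100–150 mm³ (day 19) mice were randomized (5/group) and dosed by tail-vein injection once weekly for 4 weeks. GEM-5 was given in DMF:Tween 80:5% dextrose (10:2:88); vehicle controls received 5% dextrose. Volume was measured by caliper (V = AB²/2) every 3 days. Tumors were weighed after sacrifice, giving the tumor inhibitory rate.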

L02 [7] = experiment: Cytotoxicity against human L02 cells assessed as reduction in cell viability incubated for 72 hrs in hypoxic condition by MTT assay; format: cell-based; conditions: L02, 72 h
L02 [8] = experiment: Cytotoxicity against human L02 cells assessed as reduction in cell viability incubated for 72 hrs by MTT assay; format: cell-based; conditions: L02, 72 h; procedure, shortened: as §1
A2780 [9] = experiment: Induction of cell cycle arrest in human A2780 cells assessed as G2/M phase at 0.5 uM incubated for 24 hrs by PI staining based flow cytometry analysis (reference value: 4.66 %)
A2780 [10] = experiment: Upregulation of p53 in human A2780 cells at 0.1 to 1 uM incubated for 24 hrs in hypoxia condition by Western blot analysis; format: functional, cell-based; conditions: dose 0.1-1 µM
Procedure, shortened: (§3)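 A2780 cells were treated at the indicated concentrations for 24 h under hypoxia. They were lysed in Tris-Cl pH 6.8 buffer with SDS, glycerol, β-mercaptoethanol, PMSF and aprotinin, then centrifuged at 13000 rpm for 20 min at 4 °C. Proteins were resolved by SDS-PAGE and transferred to PVDF. Blots were probed for HIF-1α, p53 and GAPDH, with secondary antibody at 1:2000 for 1 h, and detected by chemiluminescence.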

A549 [11] = experiment: Cytotoxicity against human A549 cells assessed as reduction in cell viability incubated for 72 hrs by MTT assay; format: functional, cell-based; conditions: A549, 72 h; procedure, shortened: as §1
A2780 [12] = experiment: Induction of cell cycle arrest in human A2780 cells assessed as G2/M phase at 0.5 uM incubated for 24 hrs in hypoxic condition by PI staining based flow cytometry analysis (reference value: 8.38 %)
A2780 [13] = experiment: Induction of cell cycle arrest in human A2780 cells assessed as G1 phase at 0.5 uM incubated for 24 hrs in hypoxic condition by PI staining based flow cytometry analysis (reference value: 56.83 %)
A2780 [14] = experiment: Induction of apoptosis in human A2780 cells assessed as late apoptotic cells at 0.5 uM incubated for 72 hrs by annexin-V-FITC and PI staining based flow cytometry analysis (reference value: 1.71 %); format: functional
A2780 [15] = experiment: Induction of apoptosis in human A2780 cells assessed as late apoptotic cells at 0.5 uM incubated for 72 hrs in hypoxic condition by annexin-V-FITC and PI staining based flow cytometry analysis (reference value: 6.17 %); format: functional
[16] = Toxicity in BALB/c mouse xenografted with human A2780 cells assessed as effect on body weight at 125 mg/kg, iv administered for 28 days and measured on day 28; format: organism-based; conditions: in vivo, 672 h, time 28 day
Procedure, shortened: (§4)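 The A2780 subcutaneous xenograft was set up in female BALB/c nude mice. Weekly i.v. tail-vein dosing ran for 4 weeks, starting at 100–150 mm³ tumor size (5 mice/group), with DMF:Tween 80:5% dextrose (10:2:88) as the formulation and a 5% dextrose vehicle control. Body weight was recorded every three days over 28 days.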

A2780 [17] = experiment: Antitumor activity against human A2780 cells xenografted in BALB/c mouse assessed as reduction in tumor growth at 125 mg/kg, iv administered for 28 days and measured on day 28 relative to control; format: functional; conditions: 672 h, time 28 day, read-out: TGI; procedure, shortened: as §2
A2780 [18] = experiment: Induction of cell cycle arrest in human A2780 cells assessed as S phase at 0.5 uM incubated for 24 hrs in hypoxic condition by PI staining based flow cytometry analysis (reference value: 34.79 %)
A2780 [19] = experiment: Induction of apoptosis in human A2780 cells assessed as viable cells at 0.5 uM incubated for 72 hrs by annexin-V-FITC and PI staining based flow cytometry analysis (reference value: 91.95 %); format: functional; conditions: read-out: Activity
A2780 [20] = experiment: Induction of apoptosis in human A2780 cells assessed as early apoptotic cells at 0.5 uM incubated for 72 hrs in hypoxic condition by annexin-V-FITC and PI staining based flow cytometry analysis (reference value: 9.74 %); format: functional
A2780 [21] = experiment: (§5) Downregulation of HIF-1alpha in human A2780 cells at 1 uM incubated for 24 hrs in hypoxia condition by Western blot analysis relative to control; format: functional; procedure, shortened: as §3
A549 [22] = experiment: Cytotoxicity against human A549 cells assessed as reduction in cell viability incubated for 72 hrs in hypoxic condition by MTT assay; format: functional, cell-based; conditions: A549, 72 h
Procedure, shortened: (§6)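 For the hypoxic MTT assay, cells were seeded at about 5 × 10⁴ cells/mL and preincubated 12 h under hypoxia (1% O₂, 5% CO₂, 94% N₂). They were then treated for 72 h at 37 °C with final concentrations of 1.25–80 μmol/L. MTT was added for 4 h and absorbance read at 570/630 nm. IC50 was obtained by the Bliss method; tests were repeated three times.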

MCF7 [23] = experiment: Cytotoxicity against human MCF7 cells assessed as reduction in cell viability incubated for 72 hrs by MTT assay; format: functional, cell-based; conditions: MCF7, 72 h; procedure, shortened: as §1
A2780 [24] = experiment: Induction of apoptosis in human A2780 cells assessed as early apoptotic cells at 0.5 uM incubated for 72 hrs by annexin-V-FITC and PI staining based flow cytometry analysis (reference value: 5.35 %); format: functional
A2780 [25] = experiment: Cytotoxicity against human A2780 cells assessed as reduction in cell viability incubated for 72 hrs in hypoxic condition by MTT assay; format: functional, cell-based; conditions: A2780, 72 h; procedure, shortened: as §6
A2780 [26] = experiment: Induction of cell cycle arrest in human A2780 cells assessed as S phase at 0.5 uM incubated for 24 hrs by PI staining based flow cytometry analysis (reference value: 20.11 %)
[27] = as §5; format: functional; procedure, shortened: as §3
MCF7 [28] = experiment: Potency index, ratio of IC50 of GEM to IC50 of compound for cytotoxicity against human MCF7 cells assessed as reduction in cell viability incubated for 72 hrs by MTT assay; format: functional
Procedure, shortened: (§7)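 The fold value is the IC50 of gemcitabine divided by the compound's IC50. Both IC50s come from 72 h normoxic MTT assays (1.25–80 μmol/L, Bliss method, three independent runs).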

A2780 [29] = experiment: Antitumor activity against human A2780 cells xenografted in BALB/c mouse assessed as reduction in tumor growth at 271 mg/kg, iv administered for 28 days and measured on day 28 relative to control; format: functional; conditions: 672 h, time 28 day, read-out: TGI; procedure, shortened: as §2
A2780 [30] = experiment: Antitumor activity against human A2780 cells xenografted in BALB/c mouse assessed as reduction in tumor hypoxia at 271 mg/kg, iv administered for 28 days and measured on day 28 by DAPI staining based confocal microscopic analysis; format: functional, organism-based; conditions: time 28.0 day
Procedure, shortened: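 Tumor sections from the weekly i.v.-dosed A2780 xenograft mice were stained for hypoxia with the pimonidazole kit. This used FITC anti-pimonidazole antibody (1:100) plus HRP rabbit anti-FITC secondary (1:100), with DAPI for nuclei. Green hypoxic areas were imaged by confocal microscopy. Three independent experiments were run.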

A2780 [31] = experiment: Antitumor activity against human A2780 cells xenografted in BALB/c mouse assessed as reduction in tumor volume at 271 mg/kg, iv administered for 28 days and measured on day 28 relative to control; format: functional; set-up: scale not given: the % may be the effect or the level left; conditions: time 28 day; procedure, shortened: as §2
A549 [32] = experiment: Potency index, ratio of IC50 of GEM to IC50 of compound for cytotoxicity against human A549 cells assessed as reduction in cell viability incubated for 72 hrs by MTT assay; format: functional; procedure, shortened: as §7
[33] = Toxicity in BALB/c mouse xenografted with human A2780 cells assessed as effect on body weight at 271 mg/kg, iv administered for 28 days and measured on day 28; format: organism-based; conditions: in vivo, 672 h, time 28 day; procedure, shortened: as §4
A2780 [34] = experiment: Downregulation of HIF-1alpha in human A2780 cells incubated for 24 hrs in hypoxia condition by Western blot analysis; format: functional, cell-based; conditions: dose 0.1-1 µM; procedure, shortened: as §3
A2780 [35] = experiment: Potency index, ratio of IC50 of GEM to IC50 of compound for cytotoxicity against human A2780 cells assessed as reduction in cell viability incubated for 72 hrs by MTT assay; format: functional; procedure, shortened: as §7

SMILES	IC50 (A2780 [1])	Activity (A2780 [2])	viability at 0.5 µM (A2780 [3])	Activity (A2780 [4])	Activity (A2780 [5])	Activity (A2780 [6])	IC50 (L02 [7])	IC50 (L02 [8])	Activity (A2780 [9])	Activity (A2780 [10])	IC50 (A549 [11])	Activity (A2780 [12])	Activity (A2780 [13])	Activity (A2780 [14])	Activity (A2780 [15])	Activity [16]	inhibition in vivo at 125 mg/kg (A2780 [17])	IC50 (A549 [22])	IC50 (MCF7 [23])	IC50 (A2780 [25])	also measured
Cl.Nc1ccn([C@@H]2O[C@H](CO)[C@@H](O)C2(F)F)c(=O)n1 [GEMCITABINE HYDROCHLORIDE]	1.25 µM	2.44%	53%	8.98%	42.51%	29.37%	4.51 µM	11.9 µM	5.95%	Dose-Dependent Effect	2.31 µM	2.7%	37.21%	34.42%	19.51%	Non-Toxic	69.7%	14.7 µM	6.35 µM	1.38 µM	Activity (A2780 [18]): 60.08%; viability at 0.5 µM (A2780 [19]): 51.6%; Activity (A2780 [20]): 25%; Activity (A2780 [21]): inactive; Activity (A2780 [24]): 5.02%; Activity (A2780 [26]): 51.54%
OCc1ccc(-c2nn(Cc3ccccc3)c3ccccc23)o1	> 80 µM						26.6 µM	> 80 µM		inactive	> 80 µM							25.6 µM	> 80 µM	20.4 µM	Activity [27]: 50%
Nc1ccn([C@@H]2O[C@H](COC(=O)CCC(=O)OCc3ccc(-c4nn(Cc5ccccc5)c5ccccc45)o3)[C@@H](O)C2(F)F)c(=O)n1	0.13 µM	1.13%	18%	12.08%	17.74%	46.09%	3.04 µM	4.43 µM	19.24%	Dose-Dependent Effect	0.37 µM	7.99%	19.37%	48.82%	32.41%	Non-Toxic	55.1%	3.03 µM	2.6 µM	0.03 µM	Ratio IC50 (MCF7 [28]): 2.4; inhibition in vivo at 271 mg/kg (A2780 [29]): 64.6%; Activity (A2780 [18]): 72.64%; Activity (A2780 [30]): Active; Activity (A2780 [31]): 36.61%; Ratio IC50 (A549 [32]): 6.2; viability at 0.5 µM (A2780 [19]): 35.2%; Activity (A2780 [20]): 48.48%; Activity [33]: Non-Toxic; Activity (A2780 [34]): Dose-Dependent Effect; Ratio IC50 (A2780 [35]): 9.6; Activity (A2780 [24]): 3.85%; Activity (A2780 [26]): 63.02%
